Reference: article PMC5412920 (Journal of Clinical Pharmacology, 2016)
Read-outs that look alike come from different tables or passages of the source. Marks after values point to notes of the source that are not given here.

What was measured:
[1] = Renal impairment study: excretion in urine and blood dialysate; format: in vivo, human
In short: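 Subjects were ESRD patients on haemodialysis or healthy subjects with creatinine clearance >80 mL/min, each given 50 mg orally while fasted. ESRD patients were dosed once after dialysis and, after a washout of ≥7 days, once 1 h before dialysis. Urine was collected predose and in intervals to 72 h. Dialysate spot samples were taken every 30 min, and parameters were derived by the area under the excretion rate curve method. Analysis was by LC-MS/MS.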

plasma proteins = assay: Unbound fraction in plasma; format: in vitro ADME, human; settings: healthy subjects; for fu,av: 50 mg, median (min-max)
In short: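 Unbound fraction was measured in human plasma by ultrafiltration after a single oral dose. Ultrafiltrate was analysed by LC-MS/MS in MRM mode with carbon-13 internal standards. Within each subject, the mean percentage unbound from 3 results was applied to all of that subject's samples to give the average fraction unbound (fu,av).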

[2] = format: in vivo, human; settings: for t1/2: arithmetic mean (SD); for AUC, geometric least-squares mean / Cmax, geometric least-squares mean: fixed-effect ANOVA; for Cmax / MRAUC (metabolite-to-parent AUC ratio) / MRCmax (metabolite-to-parent Cmax ratio) / AUCu / Cmax,u: geometric mean (gCV%); for tmax: median (min-max); for AUCu / Cmax,u: unbound
[3] = NCT02093728 and NCT02046850; cited from earlier work
[4] = format: in vivo, human; settings: for t1/2: arithmetic mean (SD); for tmax: median (min-max)
[5] = Hepatic impairment study: excretion in urine; format: in vivo, human
In short: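 Urine from hepatic-impairment and healthy subjects was collected at −12 to 0 h predose, then 0–6, 6–12, 12–24, 24–36 and 36–48 h, and every 24 h to 120 h after a single oral dose. Dosing followed an overnight fast, with fasting until 4 h postdose. Analytes were measured by LC-MS/MS (positive electrospray, MRM) against carbon-13 internal standards.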

[6] = ESRD, treatment period 1 (50 mg after dialysis)
[7] = ESRD, treatment period 2 (50 mg 1 h before dialysis)
[8] = healthy subjects, 50 mg, geometric mean (gCV%)
[9] = mild hepatic impairment, 50 mg, geometric mean (gCV%)
[10] = moderate hepatic impairment, 50 mg (N = 6) or 25 mg (N = 2), geometric mean (gCV%)
[11] = moderate hepatic impairment, 50 mg dose only
[12] = moderate hepatic impairment, 50 or 25 mg
[13] = severe hepatic impairment, 20 mg

SMILES: O=C(NOCCO)c1cc2nc[nH]c2c(F)c1Nc1ccc(Br)cc1Cl [N‐desmethyl selumetinib]
- dose excreted in dialysate ([1]; ESRD, dosed 1 h before dialysis): 0.089%
- fraction excreted in urine ([1]; healthy subjects, 50 mg): 0.73%
- median unbound fraction (plasma proteins; in both studies): ~0.6%
- fu,av (plasma proteins; hepatic impairment study): 0.61 (0.54‐0.70) ^j %
- fu,av (plasma proteins; renal impairment study): 0.688 (0.659‐0.712) ^e %
- Cmax, ESRD/Healthy Ratio (90%CI) ([2]; ESRD treatment period 1 vs healthy): 84.48 (61.60, 115.86) %
- AUC, ESRD/Healthy Ratio (90%CI) ([2]; ESRD treatment period 1 vs healthy, 50 mg): 91.95 (67.73, 124.83) %
- AUC lower when dosed before vs after dialysis ([2]; ESRD, 50 mg): 10%
- Cmax lower when dosed before vs after dialysis ([2]; ESRD, 50 mg): 15%
- t1/2 [2, 6]: 6.28 (2.87) ^d h
- AUC, geometric least-squares mean [2, 6]: 171.0 ng·h/mL
- Cmax [2, 6]: 45.1 (40.4) ng/mL
- tmax [2, 6]: 1.25 (0.50‐3.00) h
- Cmax, geometric least-squares mean ([2]; ESRD, treatment period 1): 45.15 ng/mL
- MRAUC (metabolite-to-parent AUC ratio) ([2]; ESRD, treatment period 1): 0.0864 (45.9) ^d
- MRCmax (metabolite-to-parent Cmax ratio) ([2]; ESRD, treatment period 1): 0.0623 (42.8)
- t1/2 [2, 7]: 5.79 (2.52) ^d h
- Cmax [2, 7]: 38.5 (57.7) ng/mL
- tmax [2, 7]: 1.50 (1.00‐2.00) h
- MRAUC (metabolite-to-parent AUC ratio) ([2]; ESRD, treatment period 2): 0.0930 (48.6) ^d
- MRCmax (metabolite-to-parent Cmax ratio) ([2]; ESRD, treatment period 2): 0.0759 (35.9)
- t1/2 ([2]; healthy subjects, 50 mg): 5.41 (1.40) h
- AUC, geometric least-squares mean ([2]; healthy subjects, 50 mg): 185.9 ng·h/mL
- Cmax ([2]; healthy subjects, 50 mg): 53.4 (52.1) ng/mL
- tmax ([2]; healthy subjects, 50 mg): 1.50 (1.00‐3.00) h
- Cmax, geometric least-squares mean ([2]; healthy subjects): 53.45 ng/mL
- MRAUC (metabolite-to-parent AUC ratio) ([2]; healthy subjects): 0.0710 (38.4)
- MRCmax (metabolite-to-parent Cmax ratio) ([2]; healthy subjects): 0.0619 (32.9)
- AUCu [2, 6]: 2.10 (19.2) ^e ng·h/mL
- Cmax,u [2, 6]: 0.561 (14.8) ^e ng/mL
- AUCu ([2]; healthy subjects, 50 mg): 1.72 (14.4) ^e ng·h/mL
- Cmax,u ([2]; healthy subjects, 50 mg): 0.619 (8.5) ^e ng/mL
- AUC and Cmax as percentage of the parent compound [3]: ~7%
- AUC(0–t)/dose, geometric least-squares mean ([4]; healthy subjects, 50 mg): 4.841 ng·h/mL/mg
- Cmax/dose, geometric least-squares mean ([4]; healthy subjects, 50 mg): 1.809 ng/mL/mg
- t1/2 ([4]; healthy subjects, 50 mg): 9.24 (3.33) h
- AUC(0–t)/dose [4, 8]: 4.84 (43.4) ng·h/mL/mg
- Cmax/dose [4, 8]: 1.81 (57.0) ng/mL/mg
- tmax ([4]; healthy subjects, 50 mg): 1.00 (1.00‐2.00) h
- AUC(0-t)/dose lower than in healthy subjects ([4]; mild hepatic impairment): 49%
- Cmax/dose lower than in healthy subjects ([4]; mild hepatic impairment): 56%
- AUC(0–t)/dose, geometric least-squares mean ([4]; mild hepatic impairment, 50 mg): 2.445 ng·h/mL/mg
- Cmax/dose, geometric least-squares mean ([4]; mild hepatic impairment, 50 mg): 0.8041 ng/mL/mg
- t1/2 ([4]; mild hepatic impairment, 50 mg): 5.18 (1.51) ^f h
- AUC(0–t)/dose [4, 9]: 2.45 (41.1) ng·h/mL/mg
- Cmax/dose [4, 9]: 0.804 (57.7) ng/mL/mg
- tmax ([4]; mild hepatic impairment, 50 mg): 1.50 (1.00‐4.00) h
- AUC(0–t)/dose, Hepatic impairment/healthy ratio (90%CI) ([4]; mild vs healthy): 50.51 (28.28, 90.19) %
- Cmax/dose, Hepatic impairment/healthy ratio (90%CI) ([4]; mild vs healthy): 44.44 (25.70, 76.85) %
- AUC(0-t)/dose lower than in healthy subjects ([4]; moderate hepatic impairment): 62%
- Cmax/dose lower than in healthy subjects ([4]; moderate hepatic impairment): 70%
- AUC(0–t)/dose [4, 10]: 1.83 (129.6) ng·h/mL/mg
- Cmax/dose [4, 10]: 0.548 (102.8) ng/mL/mg
- t1/2 [4, 11]: 7.72 (2.92) ^i h
- tmax [4, 11]: 1.25 (1.00‐1.50) ^f h
- AUC(0–t)/dose, geometric least-squares mean [4, 12]: 1.826 ng·h/mL/mg
- Cmax/dose, geometric least-squares mean [4, 12]: 0.5485 ng/mL/mg
- AUC(0–t)/dose, Hepatic impairment/healthy ratio (90%CI) ([4]; moderate vs healthy): 37.72 (21.12, 67.37) %
- Cmax/dose, Hepatic impairment/healthy ratio (90%CI) ([4]; moderate vs healthy): 30.31 (17.53, 52.42) %
- MRCmax (metabolite-to-parent Cmax ratio) ([4]; severe hepatic impairment, 20 mg (N = 3), geometric mean (gCV%)): 0.00778 (29.2) ^h
- Cmax/dose ([4]; severe hepatic impairment, 20 mg, geometric mean (gCV%)): 0.173 (44.3) ng/mL/mg
- tmax [4, 13]: 2.00 (1.50‐2.00) ^h
- dose excreted in urine ([5]; healthy subjects, 50 mg): 0.78%
- dose excreted in urine ([5]; mild hepatic impairment, 50 mg): 0.64%
- dose excreted in urine ([5]; moderate hepatic impairment): 0.20%
- dose excreted in urine [5, 13]: 0.09%
